Among the data in ChEMBL document CHEMBL1142488, “Synthesis of N-substituted 5-[2-(N-alkylamino)ethyl]dibenzo[c,h][1,6]naphthyridines as novel topoisomerase I-targeting antitumor agents” (Bioorg Med Chem, 2008) are IC50 and Activity values, retold here.

Test [1] in a line: Cytotoxicity against camptothecin-resistant and TOP1 deficient mouse P388/CPT45 cells after MTT assay. In kind it is functional, cell-based. The settings on record: P388CPT45. A digest of the protocol: (§1)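 Suspension cultures at 37 °C, 5% CO2, in RPMI with 10% heat-inactivated FBS, 2 mM L-glutamine, penicillin and streptomycin. Continuous 4-day exposure to a range of drug concentrations, then MTT read-out to give IC50. Drug-free control included. At least two runs, six replicate wells each.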

Test [2] can be described thus: Cytotoxicity against multidrug resistant human KBV-1 cells overexpressing MDR1 after MTT assay. In kind it is functional, cell-based. The settings on record: KB-V1. A digest of the protocol: (§2)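 IC50 after continuous 4-day exposure to varying drug concentrations, with MTT read at the end of day 4. A drug-free control was included. At least two runs, each in six replicate wells.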

A short description of test [3]: Cytotoxicity against human RPMI8402 cells after MTT assay. In kind it is functional, cell-based. As to conditions: RPMI 8402. A digest of the protocol:
as §1

Another test relates to P388. As to the kind of experiment: Cytotoxicity against mouse P388 cells after MTT assay. In kind it is functional, cell-based. Summed up:
as §1

Test [4] can be described thus: Cytotoxicity against camptothecin-resistant human CPT-K5 cells after MTT assay. In kind it is functional, cell-based. Summed up: as §1
Test [5] in a line: Cytotoxicity against multidrug resistant human KBH5.0 cells overexpressing BCRP after MTT assay. It counts as functional, cell-based. As to conditions: KBH5.0 cell. Summed up: as §2
Test [6] can be described thus: Cytotoxicity against human KB3-1 cells after MTT assay. It counts as functional, cell-based. The settings on record: KB 3-1. Summed up: as §2
Test [7] has as its target T1, DNA topoisomerase 1 (Homo sapiens) (UniProt P11387).
T1 sequence (whole entry): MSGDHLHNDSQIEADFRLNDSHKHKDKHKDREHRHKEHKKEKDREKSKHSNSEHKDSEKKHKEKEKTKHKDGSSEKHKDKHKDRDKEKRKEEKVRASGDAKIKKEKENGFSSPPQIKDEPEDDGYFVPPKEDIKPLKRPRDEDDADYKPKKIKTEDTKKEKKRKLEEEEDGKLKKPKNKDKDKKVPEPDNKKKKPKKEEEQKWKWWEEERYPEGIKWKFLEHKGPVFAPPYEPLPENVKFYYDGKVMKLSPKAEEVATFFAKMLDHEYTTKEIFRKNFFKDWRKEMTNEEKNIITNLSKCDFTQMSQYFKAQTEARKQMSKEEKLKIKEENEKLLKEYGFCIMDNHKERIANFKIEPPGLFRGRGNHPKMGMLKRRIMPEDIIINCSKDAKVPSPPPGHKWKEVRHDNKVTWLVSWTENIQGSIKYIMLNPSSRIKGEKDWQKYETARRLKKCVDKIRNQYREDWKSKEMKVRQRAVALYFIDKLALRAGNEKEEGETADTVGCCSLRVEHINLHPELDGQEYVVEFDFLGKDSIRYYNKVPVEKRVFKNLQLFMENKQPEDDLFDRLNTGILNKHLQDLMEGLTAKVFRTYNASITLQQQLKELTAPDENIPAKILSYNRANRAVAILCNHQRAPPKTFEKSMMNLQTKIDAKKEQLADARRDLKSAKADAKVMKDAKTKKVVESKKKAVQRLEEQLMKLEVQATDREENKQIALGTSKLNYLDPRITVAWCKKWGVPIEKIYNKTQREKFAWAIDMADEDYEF
Description: Inhibition of human topoisomerase 1 mediated DNA cleavage assessed as effective drug concentration causing 10% YepG plasmid cleavage relative to camptothecin. Summed up: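 Stopped with SDS and proteinase K, 1 h at 37 °C. Alkali-denatured with NaOH/EDTA/sucrose/bromophenol blue, then run on neutral agarose gel.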

Test [8] has as its system MDA-MB-435 (human). Description: Antitumor activity against human MDA-MB-435 cells xenografted in NCR/NU NU mouse assessed as tumor volume measured on day 14 initially dosed at 2 mg/kg, ip qd x 5/week for 2 weeks and was gradually increased to 6 mg/kg x 5/week schedule.
For test [9], the system named is MDA-MB-435 (human). As to the kind of experiment: Antitumor activity against human MDA-MB-435 cells xenografted in NCR/NU NU mouse assessed as tumor volume measured on day 7 initially dosed at 2 mg/kg, ip qd x 5/week for 2 weeks and was gradually increased to 6 mg/kg x 5/week schedule.
In test [10] the test system is MDA-MB-435 (human). As to the kind of experiment: Antitumor activity against human MDA-MB-435 cells xenografted in NCR/NU NU mouse assessed as tumor volume measured on day 42 initially dosed at 2 mg/kg, ip qd x 5/week for 2 weeks and was gradually increased to 6 mg/kg x 5/week schedule.
Test [11] deals with MDA-MB-435 (human). Description: Antitumor activity against human MDA-MB-435 cells xenografted in NCR/NU NU mouse assessed as tumor volume measured on day 35 initially dosed at 2 mg/kg, ip qd x 5/week for 2 weeks and was gradually increased to 6 mg/kg x 5/week schedule.
For test [12], the system named is MDA-MB-435 (human). As to the kind of experiment: Antitumor activity against human MDA-MB-435 cells xenografted in NCR/NU NU mouse assessed as tumor volume measured on day 49 initially dosed at 2 mg/kg, ip qd x 5/week for 2 weeks and was gradually increased to 6 mg/kg x 5/week schedule.
The test system of test [13] is MDA-MB-435 (human). Description: Antitumor activity against human MDA-MB-435 cells xenografted in NCR/NU NU mouse assessed as tumor volume measured on day 28 initially dosed at 2 mg/kg, ip qd x 5/week for 2 weeks and was gradually increased to 6 mg/kg x 5/week schedule.
Test [14] deals with MDA-MB-435 (human). Description: Antitumor activity against human MDA-MB-435 cells xenografted in NCR/NU NU mouse assessed as tumor volume measured on day 21 initially dosed at 2 mg/kg, ip qd x 5/week for 2 weeks and was gradually increased to 6 mg/kg x 5/week schedule.
[15] abbreviates: in the assay text read “relative to topotecan” for “relative to camptothecin”.

With `COc1cc2c(=O)n(CCN(CC(F)(F)F)C(C)C)c3c4cc5c(cc4ncc3c2cc1OC)OCO5`, the IC50 in test [1] is more than 10000 nM; in [2], 4400 nM; in test [3], 1900 nM; in the test on P388 it was 1100 nM; in test [4] it was more than 10 µM; in test [5], 1100 nM. For the same molecule, half-maximal inhibition in [6] (IC50) required 1000 nM. For the same molecule, the Activity in [7] (setting [15]) was more than 10.
`C#CCN(CC)CCn1c(=O)c2cc(OC)c(OC)cc2c2cnc3cc4c(cc3c21)OCO4`: the IC50 in [1] was 2300 nM; in [2], 100 nM; in test [3], 17 nM; in the test on P388, 35 nM; in test [4], more than 10 µM; in test [5], 110 nM. The half-maximal inhibitory concentration (IC50) in test [6] was found to be 70 nM. Further, the Activity with MDA-MB-435 (human) [8] was 106 mm3; in the test with MDA-MB-435 (human) [9], 115 mm3; in the test on MDA-MB-435 (human) [10], 349 mm3; in the test with MDA-MB-435 (human) [11], 331 mm3; in [7] (setting [15]), more than 10; with MDA-MB-435 (human) [12] it was 488 mm3. The Activity in the test with MDA-MB-435 (human) [13] stood at 204 mm3; in the test with MDA-MB-435 (human) [14] it was 170 mm3.
On to `CCOc1cc2c(=O)n(CCN(C)C)c3c4cc5c(cc4ncc3c2cc1OCC)OCO5`, for which the IC50 was determined as 13 nM in test [1]; 190 nM in test [2]; 150 nM in test [3]; 15 nM in the test with P388; 0.14 µM in test [4]; 100 nM in test [5]. Further, the IC50 in [6] turned out to be 70 nM. Also, in [7], the Activity is more than 10.
In the case of `CC[C@@]1(O)C(=O)OCc2c1cc1n(c2=O)Cc2cc3ccccc3nc2-1` [CAMPTOTHECIN], the IC50 in test [1] is more than 10000 nM; in test [3], 6 nM; in test [4], more than 10 µM.
For `C#CCN(CCn1c(=O)c2cc(OC)c(OC)cc2c2cnc3cc4c(cc3c21)OCO4)C(C)C`, the IC50 is 3700 nM in test [1]; 430 nM in test [2]; 65 nM in [3]; 80 nM with P388; more than 10 µM in [4]; 70 nM in [5]. Further, in test [6], the IC50 was 100 nM. Moreover, the Activity is 112 mm3 in the test on MDA-MB-435 (human) [8]; 99 mm3 in the test on MDA-MB-435 (human) [9]; 310 mm3 in the test with MDA-MB-435 (human) [10]; 234 mm3 in the test on MDA-MB-435 (human) [11]; more than 10 in test [7] (setting [15]); 357 mm3 with MDA-MB-435 (human) [12]. The Activity in the test on MDA-MB-435 (human) [13] came to 170 mm3; with MDA-MB-435 (human) [14] it was 165 mm3.
`CC[C@@]1(O)C(=O)OCc2c1cc1n(c2=O)Cc2cc3c(CN(C)C)c(O)ccc3nc2-1` [TOPOTECAN]: the IC50 in test [1] is more than 10000 nM; in [3], 21 nM; in test [4] it was more than 10 µM; in test [5] it was 440 nM; in test [6], 40 nM. Further, the Activity in test [7] (setting [15]) came out at 1.
Take `COc1cc2c(=O)n(CCN(C)CC(F)(F)F)c3c4cc5c(cc4ncc3c2cc1OC)OCO5`: the 50% inhibitory concentration (IC50) in test [1] was more than 10000 nM; in [2] it was 1000 nM; in test [3] it was 250 nM; in the test on P388 it was 250 nM; in test [4], more than 10 µM; in [5] it was 630 nM. The same molecule came in with an IC50 in test [6] of 410 nM. Besides, the Activity in test [7] (setting [15]) was more than 10.
For `CCN(CCn1c(=O)c2cc(OC)c(OC)cc2c2cnc3cc4c(cc3c21)OCO4)CC(F)(F)F`, the concentration for half-maximal inhibition (IC50) in [1] was more than 10000 nM; in test [2] it was 2900 nM; in test [3] it was 700 nM; in the test on P388, 610 nM; in [4], more than 10 µM; in test [5], 750 nM. Further, in [6], the IC50 was 650 nM. Moreover, the Activity in the test on MDA-MB-435 (human) [8] was 176 mm3; in the test on MDA-MB-435 (human) [9], 127 mm3; in the test with MDA-MB-435 (human) [10] it was 543 mm3; with MDA-MB-435 (human) [11] it was 435 mm3; in test [7] (setting [15]), more than 10; with MDA-MB-435 (human) [12], 718 mm3. The Activity in the test with MDA-MB-435 (human) [13] is 310 mm3; with MDA-MB-435 (human) [14] it was 268 mm3.
Regarding `COc1cc2c(=O)n(CCN(C)CC#N)c3c4cc5c(cc4ncc3c2cc1OC)OCO5`, the IC50 in test [1] was 220 nM; in test [2], 43 nM; in test [3], 4 nM; with P388, 3 nM; in test [4], 0.98 µM; in test [5], 27 nM. In test [6], half-maximal inhibition (IC50) required 5 nM. Further, the Activity in the test on MDA-MB-435 (human) [8] was 222 mm3; with MDA-MB-435 (human) [9] it was 149 mm3; in the test with MDA-MB-435 (human) [10] it was 669 mm3; in the test on MDA-MB-435 (human) [11], 528 mm3; in test [7] (setting [15]), less than 0.2; with MDA-MB-435 (human) [12], 919 mm3. The Activity with MDA-MB-435 (human) [13] came to 392 mm3; in the test with MDA-MB-435 (human) [14], 370 mm3.
Consider `CCN(CC#N)CCn1c(=O)c2cc(OC)c(OC)cc2c2cnc3cc4c(cc3c21)OCO4`, for which the IC50 in test [1] was 130 nM; in test [2], 34 nM; in test [3], 1 nM; in the test with P388, 1 nM; in test [4] it was 0.67 µM; in [5] it was 7 nM. Also, it took 4 nM to reach half-maximal inhibition in [6] (IC50). Moreover, the Activity was 156 mm3 in the test on MDA-MB-435 (human) [8]; 100 mm3 in the test with MDA-MB-435 (human) [9]; 361 mm3 in the test on MDA-MB-435 (human) [10]; 293 mm3 with MDA-MB-435 (human) [11]; less than 0.2 in test [7] (setting [15]); 435 mm3 in the test with MDA-MB-435 (human) [12]. Besides, the figures for the Activity in the test with MDA-MB-435 (human) [13] and in the test on MDA-MB-435 (human) [14] were 202 mm3 and 178 mm3, respectively.
